# Bioassay records as filed in PubChem.
# This is one part of a sample in which hits are shown more often than they occur.
# S1P4 antag = S1P4 receptor antagonists, primary screen, cell-based; Sphingosine 1-phosphate receptor 4 (Homo sapiens), O95977; S1P4-expressing cells, antagonist mode, reporter read-out; inhibition, % at 4.98 µM; 220,000 tested, 0.26% active; AID 1510, 2009; in the data active = inhibition above about 29%
# Lmaj promast = Leishmania major promastigote growth inhibition, primary screen. 200,000 tested, 9% active. Leishmania major promastigotes, resazurin fluorescence viability. inhibition, % at 10 µM; in the data active = inhibition above about 50%;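 note: promastigotes grown with compound for 44 hours at 28 °C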
# MDM2 E3 inh = MDM2-luciferase reporter signal enhancers, primary screen, MDM2 E3 ligase inhibitor project, cell-based, luminescence, 1536-well. cell-based MDM2 ubiquitination luciferase reporter, 2 h; 0 = plate control, 100 = twice control, blank-subtracted. E3 ubiquitin-protein ligase Mdm2 (Homo sapiens), Q00987. signal enhancement, % at 5 µM. 210,000 tested, 0.11% active;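 active = signal enhancement of 30% or more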;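 note: luminescence tracks abundance of the self-degrading MDM2-luciferase fusion protein; higher signal means inhibition of MDM2 E3 ligase activity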
# Target sequence (Q00987 whole entry, looked up, the tested form may be a part): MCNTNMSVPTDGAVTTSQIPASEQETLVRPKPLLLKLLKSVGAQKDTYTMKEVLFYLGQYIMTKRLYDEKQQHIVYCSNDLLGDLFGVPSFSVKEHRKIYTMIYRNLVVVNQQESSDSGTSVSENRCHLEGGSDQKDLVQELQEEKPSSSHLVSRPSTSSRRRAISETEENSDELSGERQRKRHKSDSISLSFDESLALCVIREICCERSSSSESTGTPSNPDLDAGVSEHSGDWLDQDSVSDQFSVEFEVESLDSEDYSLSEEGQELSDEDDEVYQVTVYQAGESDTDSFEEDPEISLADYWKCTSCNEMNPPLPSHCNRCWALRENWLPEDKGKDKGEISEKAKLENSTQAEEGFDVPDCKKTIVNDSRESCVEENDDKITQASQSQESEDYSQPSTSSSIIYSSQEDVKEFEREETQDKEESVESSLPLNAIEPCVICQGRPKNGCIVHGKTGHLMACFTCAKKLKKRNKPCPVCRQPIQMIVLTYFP
#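 Assay system: stable mammalian line carrying autodegrading MDM2–luciferase fusion reporter; amount: 2000 cells seeded into each well; buffer or medium: DMEM; benchmarks: plate control and blank wells; signal: luciferase luminescence; timing: 2 h compound exposure at 37 °C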
# S1P3 antagonist = S1P3 receptor antagonists, primary screen, cell-based | CHO S1P3 NFAT-BLA reporter, FRET fluorescence, antagonist mode | inhibition, % at 4.98 µM | Sphingosine 1-phosphate receptor 3 (Homo sapiens), Q99500 | 170,000 tested, 0.27% active;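 active = inhibition above the plate cutoff, the mean inhibition of test wells on that plate plus 3 SD, cut at about 28% in these data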;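 note: cells challenged with S1P at its EC80 of 0.8 µM; blue over green emission ratio from cleaved BLA substrate after 4 h stimulation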
# S1P4 ag = S1P4 receptor agonists, primary screen, cell-based; activation, % at 4.98 µM; AID 1509, 2009; S1P4-expressing cell line, agonist reporter assay; 220,000 tested, 0.35% active; in the data active = activation above about 11%
# A number is an active result; i = inactive; nt = no result shown.
SMILES,S1P4 antag,Lmaj promast,MDM2 E3 inh,S1P3 antagonist,S1P4 ag
Cc1occc1-c1nnc(SCC(=O)N2CCCCC2)o1,i,i,i,i,i
Cc1ccc2nc(NC(=O)c3cccs3)sc2c1,i,i,i,nt,i
COc1ccc(-c2cnc3n2CCCCC3)cc1,i,nt,i,i,i
COc1ccc(C)cc1NC(=O)C(=O)N/N=C(\C)CC(=O)Nc1cccnc1,i,i,i,i,i
COc1cccc2sc(Nc3nc(-c4ccccn4)cs3)nc12,i,100,i,i,i
O=C(CNC(=O)c1cccs1)NCCN1CCC(Cc2ccccc2)CC1,i,i,i,i,i
Cc1ccc(S(=O)(=O)N2CCCC2C(=O)NCc2ccc3c(c2)OCO3)cc1 (stereo unspecified),i,i,i,i,i
CCc1ccc(NC(=S)N2CCCC(C(F)(F)F)C2)cc1 (stereo unspecified),i,95.6,i,i,i
CC(C)C(C)(C#N)NC(=O)CSc1nc(C2CCCCC2)n(-c2ccccc2)n1 (stereo unspecified),i,80.4,i,i,i
O=C(NCC(c1ccco1)N1CCN(c2ccccc2)CC1)c1ccc2c(c1)OCO2 (stereo unspecified),i,i,i,i,i
Cc1ccc2cc(CN(CCCN(C)C)C(=S)NCc3ccccc3)c(=O)[nH]c2c1C,i,95,i,i,i
N#C/C(=C\c1ccccc1)c1nc2ncccc2[nH]1,i,66,i,nt,i
COc1ccc(C2CC(c3cccc(Cl)c3)n3nc(N)nc3N2)cc1 (stereo unspecified),i,62,i,i,i
Cc1c(Cl)cccc1NC(=O)c1cccc(OC(F)F)c1,i,99,i,nt,i
NC1=NC(=O)/C(=C/c2c(OS(=O)(=O)c3ccc(Cl)cc3)ccc3ccccc23)S1,i,60.8,i,i,i
COc1ccc(-c2c(C)oc3c(CN4CCN(CCO)CC4)c(O)ccc3c2=O)cc1OC,i,99,i,i,i
CCc1c(C)nc2cc(-c3ccc(OC)cc3)[nH]n2c1=O,i,58.4,i,i,i
Cc1ccc2oc(-c3cccc(NC(=O)/C=C/c4cccc([N+](=O)[O-])c4)c3C)nc2c1,i,i,i,i,i
COc1cc(S(=O)(=O)N(C)C2CCCCC2)c(C)cc1C,i,i,i,i,i
CCN(CC)CCCOC(=O)C1(c2ccccc2)CCCC1,i,99,i,nt,i
CCN(CC)S(=O)(=O)c1ccc(NN=c2c(=O)c3ccccc3c2=O)cc1,i,nt,i,i,i
CCSc1nnc(NC(=O)C2CCN(S(=O)(=O)c3ccccc3C(F)(F)F)CC2)s1,i,55,i,i,i
S=C(Nc1ccc2c(c1)OCO2)N1CCN(Cc2ccco2)CC1,i,i,i,i,i
O=C(Nc1ccc2c(c1)OCO2)C1CCCCN1S(=O)(=O)c1ccccc1 (stereo unspecified),i,65,i,nt,i
CC1=C/C(=N\OS(=O)(=O)c2ccccc2)C(C(C)C)=CC1=O,i,100,i,i,i
SMILES,S1P4 antag,Lmaj promast,MDM2 E3 inh,S1P3 antagonist,S1P4 ag
Cc1ccccc1NC(=O)c1ccccc1NC(=O)CCC(=O)O,i,i,i,i,i
O=[N+]([O-])C1=CC=C2C(=NC3(CCCCC3)N2O)C1=NCCc1ccccc1,i,75.2,30.7,i,i
COc1ccc(-n2nc([N+](=O)[O-])c(=NCCc3ccc(OC)c(OC)c3)n2O)cc1,i,94,i,i,i
Cc1ccc(N2C(=O)CN(Cc3sccc3C)C2=S)cc1C,i,i,nt,i,i
CCCCc1c(CCC)c(=N)c2ccccc2n1C,i,100,i,nt,i
Cn1nnnc1SCCNC/C=C/c1ccccc1,i,i,i,i,i
CCOc1ccc(C(=O)N/N=C(\c2ccccc2)c2ccccn2)cc1,i,99.4,i,nt,i
OCc1cn(-c2ccccc2)nc1-c1cccnc1,i,i,i,i,i
O=C(CSc1nnc(-c2ccc(S(=O)(=O)N3CCCC3)cc2)o1)NCc1ccco1,i,88.2,i,i,i
CCCN1C(=O)/C(=C/c2nc3ccccc3c(=O)[nH]2)c2ccccc21,i,99.8,i,i,i
